We go through four compounds from publication PMC10008514 (Chemical communications (Cambridge, England), 2023).

Entries after “also recorded” stand apart in the source; their conditions may differ. Read-outs that look alike come from different tables or passages of the source.

A short description of series [1]: Reaction with L-cysteine methyl ester. Format: physicochemical. As to conditions: equimolar 13, 24 h, 10% acetonitrile 90% water, pH 7.4, 1.25 mM. The procedure, abridged:
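Test compound and L-cysteine methyl ester were mixed in equimolar amounts at a final concentration of 1.25 mM. The solvent was 10% acetonitrile and 90% water at pH 7.4. The mixture was incubated for 24 h before analysis.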

The nature of the next series: Reactivity with DTNB. In kind it is physicochemical. As to conditions: compound:DTNB 1:10, incubation 90 min, absorbance 412 nm.
Another series addresses hCAII. As to conditions: read-out: Ki hCAII; reported inhibitor; cited from earlier work.
For series [2], the target named is T1, matrix metalloproteinase-2 (MMP-2) (Homo sapiens, UniProt P08253).
T1 sequence (P08253 110-660): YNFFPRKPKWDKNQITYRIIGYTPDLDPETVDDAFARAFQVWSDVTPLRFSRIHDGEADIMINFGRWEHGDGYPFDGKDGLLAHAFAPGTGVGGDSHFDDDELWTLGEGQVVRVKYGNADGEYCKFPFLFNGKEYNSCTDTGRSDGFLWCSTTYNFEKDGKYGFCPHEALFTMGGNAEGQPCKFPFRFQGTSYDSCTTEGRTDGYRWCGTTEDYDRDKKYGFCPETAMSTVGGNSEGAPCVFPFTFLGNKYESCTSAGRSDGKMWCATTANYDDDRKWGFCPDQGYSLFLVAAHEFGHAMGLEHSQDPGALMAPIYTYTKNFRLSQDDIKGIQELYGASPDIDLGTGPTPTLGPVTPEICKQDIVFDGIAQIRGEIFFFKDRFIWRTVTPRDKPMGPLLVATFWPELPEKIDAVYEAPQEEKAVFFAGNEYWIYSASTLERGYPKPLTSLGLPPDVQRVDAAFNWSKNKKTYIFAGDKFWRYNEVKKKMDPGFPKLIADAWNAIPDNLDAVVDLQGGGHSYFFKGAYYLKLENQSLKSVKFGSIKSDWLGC
In words: MMP-2 inhibition assay. In kind it is biochemical.

Series [3] deals with human carbonic anhydrase II (hCAII) (Homo sapiens, UniProt P00918). In words: hCAII inhibition assay. In kind it is biochemical.

On to `S=c1[nH]c2ccccc2o1` [Compound 1, benzo[d]oxazole-2-(3H)-thione], for which, in series [1], the “Reactivity with L-cysteine methyl ester (13), disulfide formation by HPLC” value (shortened to “Reactivity with L-cysteine methyl ester”) is on record as “most stable compounds”. Further, the “Percent reactivity (conversion) with DTNB” value (“Percent reactivity” for short) in the series “Reactivity with DTNB” was “most stable compounds”. Further, the inhibitory constant (Ki) – broadly, the equilibrium dissociation constant of an inhibitor or competing ligand from its target – on hCAII is 0.97 µM. In addition, the IC50 (in general, the midpoint of a concentration-inhibition curve) in series [2] (read-out: IC50 MMP-2, ± 95% confidence interval) was above 200 µM; in series [3] (read-out: IC50 hCAII, ± 95% confidence interval), above 200 µM. Moreover, the “IC50 hCAII” value in series [3] (± 95% confidence interval) was “not active”.

As to `S=C1Cc2ccccc2N1` [Compound 5, 2-indolinethione], in series [1], the “Reactivity with L-cysteine methyl ester” value was “stable in the presence of 13”. The IC50 came to 76.6 ± 4.26 µM in series [2] and 3.42 ± 0.34 µM in series [3].

Turning to `Oc1ccccc1S` [Compound 11, 2-mercaptophenol, reference compound], the “Reactivity with L-cysteine methyl ester” value in series [1] is “generate disulfide products with 13”. Besides, the “Percent reactivity” value in the series “Reactivity with DTNB” is on record as “essentially quantitative conversion; also recorded: essential quantitative disulfide formation”. Further, the Ki at hCAII was 0.63 µM. Further, the IC50 was above 200 µM in series [2] and 19.4 ± 5.15 µM in series [3].

As for `C[C@H](CS)C(=O)N1CCC[C@H]1C(=O)O` [Compound 12, captopril], in the series “Reactivity with DTNB”, the “Percent reactivity” value was “essentially quantitative conversion; also recorded: essential quantitative disulfide formation”.
